Legend:
Type in all cases: functional
[1] = Inhibition of lymphocyte proliferation in vitro by 25 uM.; settings: Homo sapiens
[2] = Percent inhibition against incorporation of [3H]-thymidine in Human mixed lymphocyte reaction at a concentration of 25 uM
[3] = Effective dose against inhibitory potency in Human mixed lymphocyte reaction; settings: read-out: ED50 (the source's name)
How it was run: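 Human MLR: responder lymphocytes and mitomycin-C-treated stimulator lymphocytes, isolated on Ficoll-Metrizoate (10^5 each), cultured in triplicate in RPMI 1640 with 2 mM glutamine, 10 mM HEPES and 20% (final) pooled human AB serum plus drug. Incubation 5 days at 37 °C under 5% CO2/95% air. [3H]thymidine incorporation read; ED50 taken from a graph of ≥4 points, each the mean of 3–10 experiments.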

[4] = Percent inhibition against incorporation of [3H]thymidine in Human mixed lymphocyte reaction at a concentration of 10 uM.
[5] = Inhibition of human mixed leukocyte proliferation in vitro; Not determined.; settings: read-out: ED50 (the source's name)
[6] = Percent inhibition against incorporation of [3H]thymidine in Human mixed lymphocyte reaction at a concentration of 50 uM.

Row | Structure (SMILES) | inhibition at 25 µM [1] [%] | inhibition at 25 µM [2] [%] | further results
1 | Cn1cnc([N+](=O)[O-])c1Sc1nc2cc([N+](=O)[O-])ccc2[nH]1 | 2 |  | 
2 | Cc1ccc2[nH]c(Sc3c([N+](=O)[O-])ncn3C)nc2c1 | 86 |  | 
3 | COc1cc2nc(Sc3c([N+](=O)[O-])ncn3C)[nH]c2cc1OC | 94 |  | 
4 | Cn1cnc([N+](=O)[O-])c1Sc1ccccn1 |  | 76 | 
5 | Cn1cnc([N+](=O)[O-])c1SC1=NCCS1 | 100 |  | 
6 | Cn1cnc([N+](=O)[O-])c1Sc1nc2ccccc2[nH]1 | 90 |  | 
7 | COc1ccc(OC)c2[nH]c(Sc3c([N+](=O)[O-])ncn3C)nc12 | 41 |  | 
8 | Cc1cc(C)nc(Sc2c([N+](=O)[O-])ncn2C)n1 | 47 |  | 
9 | Cn1cnc([N+](=O)[O-])c1Sc1nc2ccccc2o1 |  | 87 | 
10 | Cn1cnc([N+](=O)[O-])c1Sc1ccccc1C(=O)O |  | 34 | 
11 | CCn1c(C)nc([N+](=O)[O-])c1Sc1nccn1C | 100 |  | EC50 [3]: 2900 nM; inhibition at 10 µM [4]: 98%
12 | Cn1ccnc1Sc1c([N+](=O)[O-])ncn1C | 100 |  | EC50 [3]: 3150 nM; inhibition at 10 µM [4]: 82%
13 | CCn1c(C)nc([N+](=O)[O-])c1Sc1nncn1C | 100 |  | EC50 [3]: 2500 nM; inhibition at 10 µM [4]: 98%
14 | Cn1cnc([N+](=O)[O-])c1Sc1nc[nH]n1 | 58 |  | EC50 [3]: 14000 nM
15 | Cn1cnc([N+](=O)[O-])c1Sc1ncc[nH]1 | 100 |  | EC50 [3]: 2800 nM; inhibition at 10 µM [4]: 89%
16 | Cn1cnnc1Sc1c([N+](=O)[O-])ncn1C | 100 |  | EC50 [3]: 2700 nM; inhibition at 10 µM [4]: 98%
17 | Cn1cnc([N+](=O)[O-])c1Sc1nccc(O)n1 | 29 |  | 
18 | Cn1cnc([N+](=O)[O-])c1Sc1ncccn1 | 47 |  | 
19 | Cn1cnc([N+](=O)[O-])c1Sc1[nH]cnc2nc(O)nc1-2 |  | 50 | EC50 [5]: 24 µM
20 | Cn1cnc([N+](=O)[O-])c1Sc1nc2ccccc2s1 |  | 27 | 
21 | Cc1cc(C)cc(Sc2c([N+](=O)[O-])ncn2C)c1 |  | 47 | 
22 | CCOC(=O)CSc1c([N+](=O)[O-])ncn1C |  | 65 | 
23 | Cn1cnc([N+](=O)[O-])c1Sc1ccccc1N | 21 |  | 
24 | Cn1cnc([N+](=O)[O-])c1Sc1nc2cc(Cl)c(F)cc2[nH]1 |  |  | inhibition at 50 µM [6]: 59%
25 | Cn1cnc([N+](=O)[O-])c1Sc1ncnc2[nH]cnc12 [AZATHIOPRINE] |  | 79 | EC50 [3]: 7900 nM

Reference: ChEMBL document CHEMBL1129365, “Rational design of novel immunosuppressive drugs: analogues of azathioprine lacking the 6-mercaptopurine substituent retain or have enhanced immunosuppressive effects” (1996)
